Active and inactive are the calls of the source. No cut-off for these calls is given here.
Experiments:
Mus musculus = experiment: Acute toxicity in KM mouse at 677 to 2000 mg/kg, po after 14 days; assay type: organism-based; parameters: dose 677-2000 mg/kg, route oral; details: in vivo, 336 h
How it was run: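 Male KM mice (22 days, 18−20 g), fasted overnight with free access to water, n = 5 per group; single oral dose of 0, 677, 1333 or 2000 mg/kg suspended in 0.5% CMC-Na. Watched continuously for 4 h, intermittently for 24 h, then occasionally to day 14 for behaviour and mortality; killed day 14, heart, liver and kidneys examined macroscopically.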

[1] = Cytotoxicity against human SH-SY5Y cells assessed as cell viability at 10 uM after 24 hrs by MTT assay; assay type: cell-based
How it was run: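 SH-SY5Y cells seeded 5 × 10^4/well, then exposed to compound for 24 h at 37 °C. MTT (0.5 mg/mL final) added for 4 h; formazan dissolved in DMSO and read at 570 nm. Viability is treated/untreated absorbance × 100, each corrected for zero-day control. Three independent experiments in sextuplicate.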

[2] = biological target: T1, Amine oxidase [flavin-containing] B (Homo sapiens, UniProt P27338)
T1 sequence (P27338 whole entry): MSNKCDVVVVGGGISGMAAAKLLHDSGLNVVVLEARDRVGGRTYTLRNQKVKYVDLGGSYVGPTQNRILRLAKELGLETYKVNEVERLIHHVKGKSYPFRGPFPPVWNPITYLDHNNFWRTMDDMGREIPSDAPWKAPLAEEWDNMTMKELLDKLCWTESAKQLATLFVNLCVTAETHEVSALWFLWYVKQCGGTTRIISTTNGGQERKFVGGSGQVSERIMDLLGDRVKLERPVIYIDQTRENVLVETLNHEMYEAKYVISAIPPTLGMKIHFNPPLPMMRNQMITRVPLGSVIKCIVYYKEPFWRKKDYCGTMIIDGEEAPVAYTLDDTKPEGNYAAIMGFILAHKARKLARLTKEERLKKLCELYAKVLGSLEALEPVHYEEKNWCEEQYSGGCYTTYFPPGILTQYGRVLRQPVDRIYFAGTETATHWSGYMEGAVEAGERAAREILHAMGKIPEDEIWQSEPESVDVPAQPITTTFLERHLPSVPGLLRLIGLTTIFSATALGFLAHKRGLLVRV

[3] = biological target: T2, Amine oxidase [flavin-containing] A (Homo sapiens, UniProt P21397); experiment: Inhibition of human recombinant MAOA using p-tyramine as substrate incubated for 15 mins prior to substrate addition measured after 20 mins by fluorescence plate reader analysis
T2 sequence (P21397 whole entry): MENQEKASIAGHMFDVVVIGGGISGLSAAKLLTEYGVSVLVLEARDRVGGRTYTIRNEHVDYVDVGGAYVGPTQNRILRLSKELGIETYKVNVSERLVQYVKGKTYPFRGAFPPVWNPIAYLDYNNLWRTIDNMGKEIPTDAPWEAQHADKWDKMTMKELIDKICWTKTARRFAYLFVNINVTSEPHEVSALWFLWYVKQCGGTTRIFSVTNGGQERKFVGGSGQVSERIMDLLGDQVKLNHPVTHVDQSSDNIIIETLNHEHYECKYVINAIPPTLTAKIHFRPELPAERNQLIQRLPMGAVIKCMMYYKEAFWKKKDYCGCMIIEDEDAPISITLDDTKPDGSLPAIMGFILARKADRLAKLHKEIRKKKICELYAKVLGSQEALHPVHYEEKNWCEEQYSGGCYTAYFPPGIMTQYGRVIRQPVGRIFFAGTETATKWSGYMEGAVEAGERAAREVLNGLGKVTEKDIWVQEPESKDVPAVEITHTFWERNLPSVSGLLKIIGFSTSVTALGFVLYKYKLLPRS

Cholinesterase = Cholinesterase (Equus caballus, UniProt P81908); experiment: Inhibition of equine serum BuChE using butylthiocholine chloride as substrate preincubated for 15 mins followed by substrate addition measured every 1 min by Ellman's method
Acetylcholinesterase = Acetylcholinesterase (Electrophorus electricus, UniProt O42275); experiment: Inhibition of electric eel AChE using acetylthiocholine chloride as substrate preincubated for 15 mins followed by substrate addition measured every 1 min by Ellman's method
How it was run: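 Ellman method in 0.1 M potassium phosphate buffer, pH 8.0, 1 mL assay containing DTNB and thiocholine substrate (each 50 μL of 0.01 M stock). Enzyme (AChE stock 2.0 units/mL) preincubated with compound 15 min at 37 °C, then substrate added. A412 read at 1 min intervals at 37 °C. Each concentration in triplicate. IC50 from at least three experiments.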

[4] = biological target: Amyloid-beta precursor protein (Homo sapiens, UniProt P05067)
SH-SY5Y = experiment: Antioxidant activity in human SH-SY5Y cells assessed as decrease in t-BuOOH-induced intracellular ROS production at 5 to 20 uM incubated for 24 hrs prior to t-BuOOH challenge measured after 30 mins by DCFHDA-based fluorescence assay; assay type: functional, cell-based
How it was run: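 SH-SY5Y cells (DMEM, 10% FCS, 37 °C, 5% CO2) seeded 1 × 10^4/well and grown 24 h. Compound added for 24 h; Trolox control at 5, 10, 20 μM. Cells are then washed, loaded with 5 μM DCFH-DA in PBS for 30 min, and challenged with 0.1 mM t-BuOOH for 30 min. Fluorescence read at ex 485/em 535 nm. Result is % of control by formula; three independent experiments in sextuplicate.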

Acetylcholinesterase, sequence (O42275 whole entry): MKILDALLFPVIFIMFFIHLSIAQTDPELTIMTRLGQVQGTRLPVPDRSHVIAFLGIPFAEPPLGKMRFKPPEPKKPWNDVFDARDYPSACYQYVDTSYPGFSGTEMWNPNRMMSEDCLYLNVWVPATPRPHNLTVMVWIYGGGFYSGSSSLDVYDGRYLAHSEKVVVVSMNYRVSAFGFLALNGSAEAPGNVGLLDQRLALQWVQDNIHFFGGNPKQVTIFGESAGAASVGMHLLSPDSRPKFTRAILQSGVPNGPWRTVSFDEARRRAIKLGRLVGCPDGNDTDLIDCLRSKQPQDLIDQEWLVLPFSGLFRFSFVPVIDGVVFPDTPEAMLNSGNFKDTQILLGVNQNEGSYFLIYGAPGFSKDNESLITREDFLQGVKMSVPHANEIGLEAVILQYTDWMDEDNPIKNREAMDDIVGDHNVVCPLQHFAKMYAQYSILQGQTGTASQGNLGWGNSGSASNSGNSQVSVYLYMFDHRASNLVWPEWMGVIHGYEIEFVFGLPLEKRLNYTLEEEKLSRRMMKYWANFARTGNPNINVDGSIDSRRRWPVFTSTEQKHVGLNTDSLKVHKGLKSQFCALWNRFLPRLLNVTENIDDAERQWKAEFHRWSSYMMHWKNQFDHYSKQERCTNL
Cholinesterase, sequence (P81908 whole entry): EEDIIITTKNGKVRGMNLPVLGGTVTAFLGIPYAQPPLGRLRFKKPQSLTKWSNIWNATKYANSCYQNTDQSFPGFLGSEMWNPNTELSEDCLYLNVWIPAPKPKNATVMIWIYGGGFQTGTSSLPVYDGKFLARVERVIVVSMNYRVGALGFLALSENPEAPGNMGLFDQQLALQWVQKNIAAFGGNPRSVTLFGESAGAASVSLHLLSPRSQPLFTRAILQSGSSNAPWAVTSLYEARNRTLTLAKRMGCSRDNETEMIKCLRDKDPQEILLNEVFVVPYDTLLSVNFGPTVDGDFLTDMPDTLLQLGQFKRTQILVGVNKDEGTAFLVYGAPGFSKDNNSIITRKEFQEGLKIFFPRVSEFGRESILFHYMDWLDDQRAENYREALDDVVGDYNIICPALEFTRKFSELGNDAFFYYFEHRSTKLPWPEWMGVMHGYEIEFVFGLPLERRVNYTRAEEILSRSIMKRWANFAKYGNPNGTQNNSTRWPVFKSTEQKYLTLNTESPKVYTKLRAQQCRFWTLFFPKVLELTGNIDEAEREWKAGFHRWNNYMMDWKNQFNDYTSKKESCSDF
Amyloid-beta precursor protein, sequence (P05067 whole entry): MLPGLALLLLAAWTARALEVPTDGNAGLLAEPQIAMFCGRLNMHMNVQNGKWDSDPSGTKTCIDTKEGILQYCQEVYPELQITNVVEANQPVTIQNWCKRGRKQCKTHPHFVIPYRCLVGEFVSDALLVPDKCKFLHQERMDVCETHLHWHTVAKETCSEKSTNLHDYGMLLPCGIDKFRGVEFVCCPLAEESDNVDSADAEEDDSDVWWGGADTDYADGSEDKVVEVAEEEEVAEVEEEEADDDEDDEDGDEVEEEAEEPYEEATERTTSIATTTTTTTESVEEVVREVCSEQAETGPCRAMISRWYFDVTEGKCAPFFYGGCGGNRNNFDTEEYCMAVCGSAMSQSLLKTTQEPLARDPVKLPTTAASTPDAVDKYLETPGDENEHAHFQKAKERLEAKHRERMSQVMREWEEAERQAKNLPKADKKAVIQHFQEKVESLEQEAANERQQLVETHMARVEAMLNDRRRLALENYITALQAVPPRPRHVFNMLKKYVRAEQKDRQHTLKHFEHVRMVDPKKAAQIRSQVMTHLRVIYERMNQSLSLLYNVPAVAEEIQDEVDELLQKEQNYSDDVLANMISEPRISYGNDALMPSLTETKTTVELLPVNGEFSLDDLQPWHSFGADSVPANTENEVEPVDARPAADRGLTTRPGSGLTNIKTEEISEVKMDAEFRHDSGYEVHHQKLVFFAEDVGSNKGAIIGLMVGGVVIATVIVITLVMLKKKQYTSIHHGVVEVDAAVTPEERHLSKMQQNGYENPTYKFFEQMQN

SMILES	Activity (Mus musculus)	Activity [1]	IC50 [2] [µM]	IC50 [3] [µM]	IC50 (Cholinesterase) [µM]	IC50 (Acetylcholinesterase) [µM]	IC50 [4] [µM]	Activity (SH-SY5Y)
COc1cc(/C=C/c2ccc(NCc3cc(N(C)C)ccc3O)cc2)cc(OC)c1	Non-toxic	Non-toxic	12.2	8.19	> 50	36	7.56	
Cc1c(C)c2c(c(C)c1O)CCC(C)(C(=O)O)O2 (racemic)								Active
CN(C)c1ccc(O)c(CNc2ccc(/C=C/c3cc(O)cc(O)c3)cc2)c1		Non-toxic	14.1	7.08	21.2	6.27	6.51	

Source: ChEMBL document CHEMBL2401626 (J Med Chem, 2013)
